KLK7 zymogen act = proKLK7 zymogen activators, primary screen, biochemical, fluorescence intensity. Kallikrein-7 (Homo sapiens), P49862. purified proKLK7, EDANS-DABCYL substrate fluorescence; 100% is mature enzyme control, 0% vehicle. activation, % at 7 µM. hit rate 0.9% among 370,000. AID 652039, 2013;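 active = activation above the mean of all tested compounds plus 3 SD, computed per campaign excluding outliers beyond control limits, cut at about 13% in these data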
DDE Tn6 FP inh = inhibitors of Tn6 peptide binding to fibrin DD(E), primary screen, biochemical, fluorescence polarization, human fibrin, Tn6 probe. Fibrinogen beta chain (Homo sapiens), P02675. Fibrin DD(E) TRITC-Tn6 fluorescence polarization displacement. inhibition, % at 8.3 µM. hit rate 0.21% among 370,000. AID 720509, 2013;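 active = inhibition above a per-campaign cutoff: mean of compounds within control limits plus 3 SD, cut at about 15% in these data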;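 note: 0% = median of all compound wells on the plate and 100% = blocking peptide control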
Target sequence (P02675 whole entry, looked up): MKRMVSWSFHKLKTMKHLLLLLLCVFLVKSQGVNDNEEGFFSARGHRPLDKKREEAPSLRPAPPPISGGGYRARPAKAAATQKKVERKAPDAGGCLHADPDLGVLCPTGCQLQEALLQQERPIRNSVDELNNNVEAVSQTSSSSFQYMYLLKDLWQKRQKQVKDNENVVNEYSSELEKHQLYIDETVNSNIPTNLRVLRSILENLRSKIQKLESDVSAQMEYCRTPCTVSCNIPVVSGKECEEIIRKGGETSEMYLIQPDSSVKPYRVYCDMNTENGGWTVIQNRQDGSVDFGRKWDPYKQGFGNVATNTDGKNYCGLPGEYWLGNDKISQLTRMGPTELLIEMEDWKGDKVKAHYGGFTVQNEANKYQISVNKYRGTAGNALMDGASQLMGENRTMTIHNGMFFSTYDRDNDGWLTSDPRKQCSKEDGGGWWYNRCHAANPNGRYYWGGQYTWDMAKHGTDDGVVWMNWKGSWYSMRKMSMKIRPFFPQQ
Tn7 DDE FP = inhibitors of Tn7 peptide binding to fibrin DD(E), primary screen, biochemical, fluorescence polarization, human fibrin, Tn7 probe | Fibrinogen beta chain (Homo sapiens), P02675 | FP displacement of FITC-Tn7 peptide from fibrin DD(E); 0% = median of compound wells per plate | inhibition, % at 8.3 µM | hit rate 0.13% among 370,000 | AID 720508, 2013;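 active = inhibition above the mean of compounds falling within the control limits plus 3 SD of them, cut at about 14% in these data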;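 note: 0% = plate median of compound wells and 100% = 10 µM Aha-Tn7 peptide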
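Assay system: human fibrin DD(E). Input: DD(E) 2 µM final. Medium: Tris buffer with calcium and detergent, pH 7.8. Compound dosing: single point at 8.3 µM. Timing: 10 min plus 3 h, room temperature. Technique: fluorescence polarization of the labelled Tn7 tracer. Read-out: percent inhibition. Replicates: singlicate testing.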
NRP1-CendR mod = modulators of CendR peptide binding to NRP-1, primary screen, biochemical, fluorescence polarization, uHTS | Neuropilin-1 (Homo sapiens), O14786 | FAM-RPARPAR peptide binding to NRP-1 | inhibition, % at 25 µM | hit rate 0.85% among 360,000;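 active = inhibition or corrected inhibition above about 18%, plus a signal ratio from 0.5 to 1.5, limit read from the data, passing the limit was not always enough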
CRFBP-R2 agonist = agonists of CRF-BP/CRF-R2 complex, primary screen, cell-based, HEK293, calcium dye fluorescence, uHTS; CRF-binding protein / CRF receptor 2 complex (human); calcium dye fluorescence (FLIPR); percent of saturating CRF peptide response; activation, % at 13.2 µM; hit rate 0.46% among 350,000; AID 588473, 2011;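 active = activation of at least 50%, plus an integration ratio under a set limit after plate pattern correction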;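 note: plate controls were neutral control wells without compound for no effect and CRF at EC100 for full effect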
CRFR2-BP antag = antagonists of CRF-BP/CRF-R2 complex, primary screen, cell-based, HEK293, calcium dye fluorescence, uHTS; CRF-induced calcium fluorescence; inhibition, % at 11.8 µM; hit rate 0.59% among 350,000;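 active = inhibition of the ligand-induced calcium signal above about 50% at the single tested concentration, limit read from the data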
Active calls of the source: *; nt = no result shown. The list is not random: actives were taken first. Their share in the collection is about 2.9%.

SMILES	KLK7 zymogen act	DDE Tn6 FP inh	Tn7 DDE FP	NRP1-CendR mod	CRFBP-R2 agonist	CRFR2-BP antag
CN(C)S(=O)(=O)N1CCN(C(=O)N2CCCCCC2)CC1	0	-3	-3	-6	-1	6
COc1ccccc1NC(=S)NCCc1ccccc1	0	2	2	30*	4	-4
Cc1cc(C(=O)NCc2ccco2)c2ccccc2n1	-1	7	-1	-8	-1	33
COc1ccc2c3c(cccc13)OC2=O	-1	5	-2	-19	-1	-1
CCOc1ccc2c(=O)c(Oc3ccccc3OCC)coc2c1	0	2	-4	-3	1	32
CCCCNC(=O)NCCCN1CCN(c2ccc(F)cc2)CC1	0	-10	-2	nt	nt	nt
CCOC(=O)C1CCCN(CCC(=O)Nc2ccccc2C)C1 (stereo not drawn)	0	1	-3	23*	0	-6
CNc1oc(-c2cccs2)nc1C#N	-19	0	1	10	-2	-24
CC1CC(C)CN(C(=O)C2CCN(c3cncnc3)CC2)C1 (stereo not drawn)	1	2	5	nt	nt	nt
CCOC(=O)Cc1csc(NS(=O)(=O)c2ccc3c4c(cccc24)C(=O)N3CC)n1	3	1	-1	0	1	9
O=c1cc[nH]c2ccc([N+](=O)[O-])cc12	0	-5	-2	34*	-1	-5
Cc1ccc(C)c(Oc2ccc(S(=O)(=O)N3CCN(C)CC3)cn2)c1	0	6	-1	12	-2	10
COc1ccc(C)cc1NCc1cccc(OC)c1OC	0	-4	-4	0	-3	78*
CCc1noc(C)c1C(=O)N1CCN(CC(=O)OC)CC1	0	0	-2	nt	nt	nt
O=c1[nH]c2c(s1)C=Nc1ccccc1N2	0	7	30*	134	42	-26
COc1ccc(C2C=C(c3ccccc3)Nc3nc(CCCO)nn32)cc1 (stereo not drawn)	12	-6	-3	nt	39	5
C=CCn1c(O)c(C(CC)=Nc2ccccc2NC(=O)CC)c(=O)[nH]c1=O	1	1	7	-15	-1	76*
Cc1ccccc1NC(=O)N(C)[C@H]1C[C@H]2c3[nH]c4c(-c5ccccc5)cccc4c3CCN2C[C@H]1[C@H](C)O	1	-3	5	nt	nt	nt
O=C1/C(=C/c2cccc([N+](=O)[O-])c2)CSc2ccc(Cl)cc21	0	3	-1	-9	1	2
Cc1ccc(C(=O)CN(CCC(=O)O)C(=O)c2ccncc2)cc1	-1	1	-4	22*	-1	-4
CN(C)/C=C/c1c([N+](=O)[O-])c2ccc(O)cc2n1-c1ccccc1	-2	3	0	33*	-4	2
Cc1nn(-c2ccccc2)c(C)c1/C=N\N1CCN(Cc2ccccc2Cl)CC1	0	4	-3	nt	nt	nt
O=C(Nc1ccc([N+](=O)[O-])cc1Cl)c1cc(Cl)ccc1O	0	-2	4	4	61*	87*
COC(=O)[C@@H]1[C@H](O[Si](C)(C)C(C)(C)C)C2OC2C[C@H]1S(=O)(=O)c1ccccc1 (stereo partly drawn)	nt	2	10	nt	nt	nt
CC(OC(=O)c1ccc(S(=O)(=O)NCc2ccco2)cc1)C(=O)Nc1ccc(Cl)cn1 (stereo not drawn)	0	-4	7	-3	99*	-218
CC(NCCOCCOc1ccccc1)c1ccccc1 (stereo not drawn)	0	2	2	26*	1	-11
CC(C)Oc1ccc(C(CCNCc2ccc(O)cc2)c2ccccc2)cc1 (stereo not drawn)	-1	3	6	25*	1	-24

Screens as filed in PubChem BioAssay.
